According to ChEMBL document CHEMBL2169747, “Synthesis and biological properties of highly sequence-specific-alkylating N-methylpyrrole-N-methylimidazole polyamide conjugates” (J Med Chem, 2012):
Calls of active or inactive are those of the source. No cut-off for these calls is given here.

Assays:
[1] = system: A549; assay: Antitumor activity against human A549 cells xenografted in BALB/c-nu/nu mouse assessed as effect on tumor growth at 1.6 mg/kg, iv administered as liposomal conjugate for 14 days; type: functional, organism-based; design: dose 1.6 mg/kg
Outline: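 Male BALB/c-nu/nu mice (5 weeks, 15−22 g) with subcutaneous right-subaxillary A549 or DU145 xenografts (3 × 10^6 cells/mouse), grouped by tumor size. Liposomes were made from a lipid film hydrated in water and bath-sonicated 2 h, giving 330 μg/mL conjugate in 17 mM lipid. A single 125 μL intravenous dose (41 μg/mouse) was given on day 0. Tumor size and weight were read every other day for 14 days. n = 5 or 6.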

[2] = system: A549; assay: Cytotoxicity against human A549 cells assessed as cell growth inhibition after 48 hrs by microplate reader analysis; type: functional, cell-based; settings: A549, 48 h
Outline: (§1)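 Medium was RPMI-1640 for EBC-1, A549 and DU145, and DMEM for PC-3, SK-N-SH and K562. Both media had 10% heat-inactivated FBS plus penicillin/streptomycin; cells were kept at 37 °C, 5% CO2. Cells were seeded at 5000/well and given compound from DMSO stock (final 0.1% DMSO) for 48 h. Viability was read by WST-8 colorimetry, absorbance at 450 and 600 nm, and IC50 determined.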

[3] = system: Nucleic Acid; assay: Induction of calf thymus DNA cleavage at 10 to 25 nM after 12 h by PAGE analysis; type: nucleic-acid assay; settings: in the assay text read “208-bp PCR fragment DNA” for “calf thymus DNA”
Outline: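 5′-Texas Red-labeled 208 bp PCR fragments alkylated in 5.0 mM sodium phosphate (pH 7.0) with 10% DMF, room temperature, 12 h. Quenched with calf thymus DNA and heated 95 °C for 5 min under neutral conditions. Recovered DNA in formamide loading dye, heated 95 °C 20 min, then run on 6% denaturing polyacrylamide gel with 6.0 M urea at 1.5 kV, 40 °C.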

[4] = system: DU-145; assay: Antitumor activity against human DU145 cells xenografted in BALB/c-nu/nu mouse assessed as effect on tumor growth at 0.50 mg/kg, ip for 14 days; type: functional, organism-based; design: dose 0.5 mg/kg
Outline: (§2)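 Male BALB/c-nu/nu mice, 5 weeks old, 15−22 g. Cells were implanted subcutaneously in the right subaxillary region at 3 × 10^6 cells/mouse: 50 μL for A549, 100 μL for DU145, with HBSS and Matrigel used. Mice were grouped by tumor size. The naked conjugate was given intraperitoneally once on day 0 as 20 μL at 625 μg/mL in 100% DMSO (12.5 μg/mouse). Tumor size and weight were measured every other day for 14 days. n = 7 or 8.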

[5] = system: K562; assay: Cytotoxicity against human K562 cells assessed as cell growth inhibition after 48 hrs by microplate reader analysis; type: functional, cell-based; settings: K562, 48 h; outline: as §1
[6] = system: A549; assay: Upregulation of MDM2 gene expression in human A549 cells at 26 nM after 12 hrs by microarray analysis relative to control; type: functional
Outline: (§3)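 4 ×10^5 A549 cells seeded per 60 mm dish and treated 12 h with conjugate (21, 26, 34 or 100 nM) in medium; control medium contained 0.1% DMSO, with conjugates added as 0.1% DMSO solutions. Whole human genome (~25 000 genes) expression profiled by microarray against the DMSO control. A549 culture: RPMI-1640 with 10% heat-inactivated FBS, penicillin/streptomycin, 37 °C, 5% CO2.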

[7] = system: A549; assay: Upregulation of BTG2 gene expression in human A549 cells at 26 nM after 12 hrs by microarray analysis relative to control; type: functional; outline: as §3
[8] = system: SK-N-SH; assay: Cytotoxicity against human SK-N-SH cells assessed as cell growth inhibition after 48 hrs by microplate reader analysis; type: functional, cell-based; outline: as §1
[9] = system: DU-145; assay: Antiangiogenic activity against human DU145 cells; type: functional, cell-based
[10] = system: A549; assay: Upregulation of CDKN1A gene expression in human A549 cells at 26 nM after 12 hrs by microarray analysis relative to control; type: functional; outline: as §3
[11] = system: A549; assay: Antitumor activity against human A549 cells xenografted in BALB/c-nu/nu mouse assessed as effect on tumor growth at 0.50 mg/kg, ip for 14 days; type: functional, organism-based; design: dose 0.5 mg/kg; outline: as §2
[12] = system: PC-3; assay: Cytotoxicity against human PC3 cells assessed as cell growth inhibition after 48 hrs by microplate reader analysis; type: functional, cell-based; settings: PC-3, 48 h; outline: as §1
[13] = system: A549; assay: Antiangiogenic activity against human A549 cells; type: functional, cell-based
[14] = Cytotoxicity against human EBC1 cells assessed as cell growth inhibition after 48 hrs by microplate reader analysis; type: functional, cell-based; settings: EBC-1, 48 h; outline: as §1
[15] = system: A549; assay: Downregulation of HS2ST1 gene expression in human A549 cells at 26 nM after 12 hrs by microarray analysis relative to control; type: functional
Outline: (§4)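 A549 cells, 4 × 10^5 per 60 mm dish, were exposed to conjugate for 12 h in medium with 0.1% DMSO; vehicle control was 0.1% DMSO. Whole human genome (~25 000 genes) expression was profiled by microarray and expression compared with the control.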

[16] = system: Mus musculus; assay: Toxicity in BALB/c nu/nu mouse at 1.6 mg/kg, iv administered as liposomal conjugate for 14 days; type: organism-based; design: dose 1.6 mg/kg, route intravenous; settings: in vivo, 336 h
Outline: (§5)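 Pre-test in male BALB/c-nu/nu mice without xenografts. Naked conjugate was dissolved in 100% DMSO and given ip at 0.50 mg/kg (12.5 μg/mouse). Liposomal conjugate (0.33 mg/mL in 17 mM lipid, hydrated with water and sonicated) was given iv at 1.6 mg/kg (41 μg/mouse), 125 μL single dose.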

[17] = system: A549; assay: Upregulation of SPESP1 gene expression in human A549 cells at 26 nM after 12 hrs by microarray analysis relative to control; type: functional; outline: as §3
[18] = system: Mus musculus; assay: Toxicity in BALB/c nu/nu mouse at 0.50 mg/kg, ip for 14 days; type: organism-based; design: dose 0.5 mg/kg, route intraperitoneal; settings: in vivo, 0.5 mg/kg, 336 h; outline: as §5
[19] = system: DU-145; assay: Cytotoxicity against human DU145 cells assessed as cell growth inhibition after 48 hrs by microplate reader analysis; type: functional, cell-based; settings: DU-145, 48 h; outline: as §1
[20] = system: A549; assay: Downregulation of HIST1H2AC gene expression in human A549 cells at 34 nM after 12 hrs by microarray analysis relative to control; type: functional; outline: as §4
[21] = system: A549; assay: Upregulation of KRTHA4 gene expression in human A549 cells at 34 nM after 12 hrs by microarray analysis relative to control; type: functional; outline: as §3
[22] = system: A549; assay: Downregulation of Q8N570 gene expression in human A549 cells at 34 nM after 12 hrs by microarray analysis relative to control; type: functional
Outline: (§6)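 A549 cells (RPMI-1640, 10% heat-inactivated FBS, penicillin/streptomycin, 37 °C, 5% CO2) seeded at 4 × 10^5 per 60 mm dish. Exposed 12 h to conjugate at 21, 26, 34 or 100 nM in medium with 0.1% DMSO, against 0.1% DMSO control. Whole-genome (~25 000 genes) expression profiled by microarray.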

[23] = system: A549; assay: Downregulation of SUPT3H gene expression in human A549 cells at 34 nM after 12 hrs by microarray analysis relative to control; type: functional; outline: as §6
[24] = system: A549; assay: Upregulation of BTG2 gene expression in human A549 cells at 34 nM after 12 hrs by microarray analysis relative to control; type: functional; outline: as §3
[25] = system: A549; assay: Downregulation of ACTG gene expression in human A549 cells at 34 nM after 12 hrs by microarray analysis relative to control; type: functional; outline: as §4

SMILES	Activity [1]	IC50 [2] [nM]	Activity [3]	Activity [4]	IC50 [5] [nM]	IC50 [8] [nM]	Activity [9]	Activity [11]	IC50 [12] [nM]	Activity [13]	IC50 [14] [nM]	IC50 [19] [nM]	further results
CC(=O)Nc1cn(C)c(C(=O)Nc2cc(C(=O)Nc3cc(C(=O)NCCC(=O)Nc4cc(C(=O)NCCCC(=O)Nc5cc(C(=O)NCCC(=O)Nc6cn(C)c(C(=O)Nc7ccc8[nH]c(C(=O)N9CC(CCl)c%10c9cc(O)c9ccccc%109)cc8c7)n6)n(C)c5)n(C)c4)n(C)c3)n(C)c2)n1 (racemic)	inactive	25.7	Active	inactive	9.12	19.1	inactive	inactive	12.6	inactive	60.3	6.03	fold change (FC) [6]: 8.1; fold change (FC) [7]: 10.1; fold change (FC) [10]: 8.2; fold change (FC) [15]: 0.329; Activity [16]: Non-toxic; fold change (FC) [17]: 11; Activity [18]: Non-toxic
CC(=O)Nc1cn(C)c(C(=O)Nc2cn(C)c(C(=O)Nc3cc(C(=O)NCCC(=O)Nc4cc(C(=O)NCCCC(=O)Nc5cn(C)c(C(=O)NCCC(=O)Nc6cn(C)c(C(=O)Nc7ccc8[nH]c(C(=O)N9CC(CCl)c%10c9cc(O)c9ccccc%109)cc8c7)n6)n5)n(C)c4)n(C)c3)n2)n1 (racemic)	inactive	33.9	Active	inactive	11.5	40.7	inactive	inactive	19.1	inactive	170	6.31	fold change (FC) [20]: 0.329; fold change (FC) [21]: 6.1; fold change (FC) [22]: 0.186; fold change (FC) [23]: 0.231; fold change (FC) [24]: 9.7; fold change (FC) [25]: 0.307
